Measured values reported in paper PMC5621377 (Clinical cancer research : an official journal of the …, 2016).
“Also recorded” adds a separate entry of the source.

Tests used:
[1] = tested on: Ki67 and phosphorylated Rb [pRb]; assay: Pharmacodynamic biomarkers by immunohistochemistry in skin and tumor biopsies; assay type: in vivo, human
Jeko-1 MCL xenograft = conditions: doses comparable to those achievable in humans; cited from earlier work
[2] = Pharmacokinetics, plasma LC-MS/MS, non-compartmental analysis; assay type: in vivo, human
Method in brief: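 Oral daily dosing at 50–1,200 mg/day. On Cycle 1 Days 1 and 18/21, blood was drawn pre-dose and at 0.5, 1, 2, 4, 6, 8 and 24 h, with further trough days. Parent drug and a metabolite in plasma were measured by validated LC-MS/MS (LLOQ 1.0 ng/mL). Non-compartmental analysis was used. Dose proportionality was fitted as ln(Cmax or AUC0–24) = α + β ln(dose). T1/2,acc came from the accumulation ratio; steady state was judged from troughs.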

[3] = tested on: patients with Rb+ advanced solid tumors or lymphomas; assay: Phase I dose escalation: DLT and MTD/RDE determination; assay type: in vivo
[4] = ref unpublished data; cited from earlier work
[5] = tested on: Rb+ advanced solid tumors or lymphomas; assay: Clinical activity, radiographic response; assay type: in vivo, human
Method in brief: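 Oral test compound given daily on a 3-weeks-on/1-week-off schedule (50–1,200 mg/day) or a continuous 28-day schedule (600 mg/day). Response was assessed by CT or MRI per RECIST 1.0 for solid tumors or IWG criteria for lymphomas. Scans were done at the end of every second cycle for six cycles, then every third cycle, and at end of treatment. Patients receiving at least one dose were included; analyses were descriptive.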

neuroblastoma cell lines = conditions: in vitro, dose-dependent; cited from earlier work

In the case of CN(C)C(=O)c1cc2cnc(Nc3ccc(N4CCNCC4)cn3)nc2n1C1CCCC1 [ribociclib], the “post-treatment changes in pRb in tumor samples” value ([1]; 16 paired tumor biopsies) is reported as “not significant or consistent”, the “change of Ki67 in tumor biopsies” value ([1]; 19 paired tumor biopsies, baseline to Day 15 of Cycle 1 or 2) is reported as “reductions of Ki67 from baseline were observed at higher ribociclib doses” and the “change of pRb in skin samples” value ([1]; 46 paired skin biopsies) is reported as “Mean decreases of pRb in skin samples were observed at all dose levels”. For the same compound, the “change of Ki67 in skin biopsies” value ([1]; 48 paired skin biopsies, baseline to Day 15 of Cycle 2) was “post-treatment reductions of Ki67 were observed across all dose levels”, the “tumor response in xenograft” value (Jeko-1 MCL xenograft) was “complete regressions” and the “mean effective half-life based on accumulation ratio (T1/2, acc)” value ([2]; at the RDE (600 mg/day 3-weeks-on/1-week-off), oral) was 32.6 h. The “dose proportionality of Cmax and AUC” value ([2]; dose range 50–1,200 mg/day) was “slightly higher than dose proportional; also recorded: slightly more than proportional to dose”, the Tmax ([2]; human, plasma, po) was 1 to 5 h and the “steady state reached by” value ([2]; trough concentrations after repeated daily dosing) was ~8 days. For the same compound, the “maximum tolerated dose (MTD)” value ([3]; 3-weeks-on/1-week-off schedule) was 900 mg/day, the “recommended dose for expansion (RDE)” value ([3]; human, in vivo, 28 days) was 600 mg/day and the “number of dose-limiting toxicities during Cycle 1” value ([3]; in vivo) was “Nine”. The “nonclinical toxicity finding, bone marrow” value [4] was “hypocellularity”, the “nonclinical toxicity finding, cardiac” value [4] was “prolongation of the average QTc” and the “nonclinical toxicity finding, lymphoid system” value [4] was “lymphoid depletion”. The “nonclinical toxicity finding, testes” value [4] was “atrophy”, the “patients with best response of stable disease” value ([5]; 132 patients) was 43 and the “stable disease as best overall response by RECIST, patients” value ([5]; 132 patients) was 41. The “stable disease as best overall response per IWG, patients” value ([5]; 132 patients) was “two”, the partial response rate ([5]; 132 patients, RECIST) was 2.3% and the “stable disease as best overall response, rate” value ([5]; RECIST plus IWG, 132 patients) was 32.6%. For the same compound, the time on therapy ([5]; one patient with teratoma, 400 mg/day 3-weeks-on/1-week-off) was 100 weeks, the time on therapy ([5]; patient with liposarcoma, 600 mg/day continuous, past cut-off date) was 102 weeks and the “concentration with marked accumulation of cells in G0/G1 phase” value (neuroblastoma cell lines) was “above 100 nmol/L”.
